Measured values from the EternaBench riboswitch data.

Tested on: MS2 coat protein
Assay: apparent Kd, MS2 coat protein; higher = weaker binding; RNA-MaP array; FMN 200 µM where present
Outline: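 Designs were transcribed by stalled E. coli RNA polymerase on Illumina sequencing-chip clusters. They were titrated with SNAP-549-labelled MS2 coat protein from 0.7 or 1.5 nM, doubling to 3 µM, without and then with constant ligand. Buffer: 100 mM Tris-HCl pH 7.5, 80 mM KCl, 4 mM MgCl2, BSA, DTT, yeast tRNA, Tween-20. Green signal was normalised to red-channel RNA signal and control-cluster median Fmax. Apparent Kd is the median of filtered per-cluster binding-curve fits.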

[1] = designed as: ON switch for flavin mononucleotide, no ligand
[2] = ligand present: flavin mononucleotide, designed as: ON switch for flavin mononucleotide
[3] = designed as: OFF switch for flavin mononucleotide, no ligand
[4] = ligand present: flavin mononucleotide, designed as: OFF switch for flavin mononucleotide

| Sequence | apparent Kd [1] | apparent Kd [2] | apparent Kd [3] | apparent Kd [4] |
| --- | --- | --- | --- | --- |
| UGUUGUUCCGCAGGAUAUGUAUUGGAUUACAAUACAGAAGGGCGAUAACAUGAGGAUCACCCAUGUGUGGACAAUAAGGAAGAG | 708 nM | 67.1 nM |  |  |
| AGGUACAUCAUAGGAUAUCGUGUGUAAACAUGAGGAUCACCCAUGUCAUCCGAGAGUAUAUCGACCGAGAAGGGUGAUGUACCU | 22 nM | 32.5 nM |  |  |
| AAAGGUACAGGAUAUGCGUGGAAAAAGUGUAUUCAAAAAAAACAUGAGGAUCACCCAUGUAGAAGGGUACCAAA |  |  | 81 nM | 269 nM |
| GGUUGUCAUAGUCAUCCUUUCCGUACAUGAGGAUCACCCAUGUAGGAUAUGCUACUCAAAGAGUAGCAGAAGGGCGUGUGUCUU |  |  | 17.2 nM | 18.8 nM |
| AACGCGUCAGGAUAUAGCGUAACUUAGGUAGUACGACCAUACUAGAAGGGACAUGAGGAUCACCCAUGUGGGUA |  |  | 232 nM | 112 nM |
| GCGUCCCGCAGAGGAUAUGUUGUUCCGCCUACAUGAGGAUCACCCAUGUCAAAGGGCUGAUCCCGACAGAAGGCUGAAGGAUAC | 130 nM | 138 nM |  |  |
| GCGUGGUUCUAGAAGGUGCUAGCGAUAAGCUAGCAAGGAUAUAGACAUGAGGAUCACCCAUGUCUUUGUGAAAUCGACACACGC |  |  | 5.58 nM | 6.39 nM |
| GUGGAGUAAGGAUAUACAUGAGGAUCACCCAUGUGAGGGUAUGUGAUGGGAGUAGGUUGUAGAAGGUACGAGGA |  |  | 287 nM | 131 nM |
| UGUGCUAUGUAGAAGGCAGAUCUGAUUCAGAUCUGAGGAUAUACAUGAGGAUCACCCAUGUUAUGCACCAGCACGAGAGUGCAA |  |  | 8.13 nM | 16 nM |
| CUUCUGUCAGGAUAUGCGAAUCACCACUGGGUCAGCGGUGAGCAGAAGGGACAUGAGGAUCACCCAUGUAAAGU |  |  | 40.5 nM | 171 nM |
| AUCAGCUCGUCAGGAUAUACGUCACUGGGUCAGCAGUGUGGUAAGAUCACAUGAGGAUCACCCAUGUAGAAGGGACGAGCUGAU |  |  | 66.3 nM | 483 nM |
| AAAAAGACAGGAUAUACAUGAGGAUCACCCAUGUGAAAAAAAAAAAAAAAAAAAAAGUGUAGAAGGGUCAAAAA |  |  | 48.9 nM | 35.4 nM |
| UUAACUCAUGUAGGAUAUGCAUGGCGAAGCUACGCAGAAGGACAUGAGGAUCACCCAUGUUCUAGCGUCUGGAUACAGAUGCAA |  |  | 56.1 nM | 227 nM |
| AACGACGGAGGAUAUACACCCUGGGACUCAUCAUCCCUUAGACAUGAGGAUCACCCAUGUAGAAGGCCGGACAC |  |  | 34.9 nM | 154 nM |
| AGCACGAAAGUGCAACGAUGUACGAGAAGGACAUGAGGAUCACCCAUGUUGCUGUAACAGCACAUGUAGGAUAUCGUACAUCGA |  |  | 166 nM | 180 nM |
| UAAAAUCAUGUAGGAUAUGCGUGGCGAAGCUAUGCAGAAGGACAUGAGGAUCACCCAUGUCUUAGCUAGCGUACUAGCUUAAAG |  |  | 12.9 nM | 49.7 nM |
| UCGAGUCAUGAGAAGGGUUGAUGUUACAUGAGGAUCACCCAUGUCAUGGGCAGGAUAUCAUUGACACGACUGUACCUCUCUUAC | 254 nM | 112 nM |  |  |
| AUGUUACAUGAGGAUCACCCAUGUGAGGAUAUGUGUACUGGUAAAAAAGUGUUUGGCCACAGAAGGCAUUUGGG |  |  | 50.4 nM | 148 nM |
| CUGACAGCGCAGAAGGGAGAUCCUACAUGAGGAUCACCCAUGUGGGCUCUCAGGAUAUGCACGUGUAUACCGAAAGUGGUAUUG | 13.4 nM | 5.99 nM |  |  |
| GUGGCACAUGAGGAUCACCCAUGUAGGUAGAACAUAGGAUAUCACCAACAAAAUACCUGGUGAGAAGGAUGAUGCC | 166 nM | 59.8 nM |  |  |
| ACGUGUUAUACAGGAUAUGUAUAGGUAUAAUCAUACAGUUAUUAAUUAAUGACAGAAGGGUAAACAUGAGGAUCACCCAUGUCA |  |  | 511 nM | 248 nM |
| UAAAUGUGAGGAUAUUCGUAGUACACGGAGACGUGUAUUACGGAGAAGGCACAUGAGGAUCACCCAUGUUCCUU |  |  | 22.2 nM | 166 nM |
| CAGAGGAUGUAAGGAUAUCGUCAGGAAUACUGACGAGAAGGUACAUGAGGAUCACCCAUGUAACUCUAAUAAUAAUAACCUCUG |  |  | 12.6 nM | 16.4 nM |
| ACCUUACAUGAGGAUCACCCAUGUUAGGAUAUCUCGCUUGCGCAAUCACAGCACAAGCAGAGAAGGGACGCGGG |  |  | 28.1 nM | 32.5 nM |
| AUAUCUCCCGAGAAGGACGUACCACAUGUUGAUCACCGAUAUAAGGAACGUAGGAUAUUGGACAUGAGGAUCACCCAUGUGGAU | 391 nM | 23.6 nM |  |  |
| GCGAUUUUGUAAGGAUAUACUCGAGUUUUAAGAGUAGAAGGUACUUACAUGAGGAUCACCCAUGUCUAACGUAAUACUAGUCGC | 10.3 nM | 9.24 nM |  |  |
| ACACGACAUGAGGAUCACCCAUGUGAGGAUAUCGAACUCAACUAAGCACAAAGUAACCCGAGAAGGCACACAAU |  |  | 25.1 nM | 24.1 nM |
| AAUAACAGAGGAUAUACUAUUUUAUGUGUUUAUUGUUUUGAACAUGAGGAUCACCCAUGUAGAAGGCUGAGUAA |  |  | 30.2 nM | 38 nM |
